Data as given in ChEMBL document CHEMBL1132452, “Synthesis and anticonvulsant activity of novel and potent 2,3-benzodiazepine AMPA/kainate receptor antagonists” (J Med Chem, 1999).

Experiments:
Mus musculus [1] = species: Mus musculus; test: The compound was tested for Anticonvulsant activity against maximal electroshock (MES) induced seizures in Swiss mice.; assay type: functional
Summary of the method: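 Swiss mice given the compound ip in 30% DMSO/70% saline, then 45 min later ear-clip electroshock (50 mA, 20 ms pulses, 35 Hz, 400 ms). Protection was abolition of tonic hindlimb extension. Four to five doses, 8–10 mice each; ED50 by Litchfield–Wilcoxon.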

[2] = Relative lipophilicity of the compound; assay type: physicochemical; details: reversed-phase TLC, acetone/water 2:1
Summary of the method: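 Reversed-phase TLC on plates dried at 105 °C for 1 h. Mobile phase acetone/water 2:1 (v/v). Compound in CHCl3 (3 mg/mL), 1 µL spotted. Five runs, each with a different placement on the plate. Mean Rf converted by Rm = log[(1/Rf) − 1]; higher Rm means higher lipophilicity.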

Mus musculus [3] = species: Mus musculus; test: The compound was tested for locomotor deficit (rotarod test) in Swiss mice.
Mus musculus [4] = species: Mus musculus; test: The compound was tested for Anticonvulsant activity against audiogenic seizures in DBA/2 mice in tonic phase; assay type: functional
Summary of the method: (§1)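 Male DBA/2 mice (8–12 g, 22–25 days), groups of 10 per dose, given the compound ip in 30% DMSO/70% saline at doses within 3.3–200 µmol/kg. Sound stimulation 30 min later; latency and incidence of seizure phases scored. ED50 per phase by Litchfield–Wilcoxon, at least 32 animals per value.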

Mus musculus [5] = species: Mus musculus; test: The compound was tested for Anticonvulsant activity against Pentylenetetrazole (PTZ) induced seizures in Swiss mice; assay type: functional
Summary of the method: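 Male Swiss mice (20–26 g, 42–48 days) pretreated ip with the compound in 30% DMSO/70% saline, then 45 min later PTZ 85 mg/kg (CD97) sc. Observed for 30 min; protection was absence of clonic spasms lasting at least 5 s. ED50 by Litchfield–Wilcoxon, at least 32 animals.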

Mus musculus [6] = species: Mus musculus; test: The compound was tested for Anticonvulsant activity against audiogenic seizures in DBA/2 mice in clonic phase; assay type: functional; summary of the method: as §1
Mus musculus [7] = test: The compound was tested for Anticonvulsant activity against audiogenic seizures in DBA/2 mice in clonic phase. 30 min after ip administration.; assay type: functional; details: 0.5 h
Summary of the method: (§2)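 Time course in male DBA/2 mice (8–12 g, 22–25 days) after ip dosing in 30% DMSO/70% saline, with auditory stimulation at the stated time after injection. Groups of 10 mice per time point; clonic-phase ED50 (95% confidence limits) by Litchfield–Wilcoxon, at least 32 animals per value.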

Mus musculus [8] = test: The compound was tested for Anticonvulsant activity against audiogenic seizures in DBA/2 mice in clonic phase. 15 min after ip administration.; assay type: functional; details: 0.25 h; summary of the method: as §2
Mus musculus [9] = species: Mus musculus; test: The compound was tested for Anticonvulsant activity against audiogenic seizures in DBA/2 mice after pretreatment with Aniracetam in tonic phase.; assay type: functional
Summary of the method: (§3)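 Male DBA/2 mice (8–12 g, 22–25 days) given aniracetam 50 nmol icv 30 min before the ip compound (30% DMSO/saline), i.e. 60 min before auditory stimulation. Clonic or tonic phase incidence scored; ED50 by Litchfield–Wilcoxon, at least 32 animals.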

Mus musculus [10] = species: Mus musculus; test: The compound was tested for Anticonvulsant activity against AMPA induced seizures in DBA/2 mice in tonic phase; assay type: functional
Mus musculus [11] = test: The compound was tested for Anticonvulsant activity against audiogenic seizures in DBA/2 mice in clonic phase. 90 min after ip administration.; assay type: functional; details: 1.5 h; summary of the method: as §2
Mus musculus [12] = species: Mus musculus; test: The compound was tested for Anticonvulsant activity against AMPA induced seizures in DBA/2 mice clonic phase.; assay type: functional
Mus musculus [13] = test: The compound was tested for Anticonvulsant activity against audiogenic seizures in DBA/2 mice in clonic phase. 60 min after ip administration.; assay type: functional; details: 1 h; summary of the method: as §2
Mus musculus [14] = test: The compound was tested for Anticonvulsant activity against audiogenic seizures in DBA/2 mice in clonic phase. 45 min after ip administration.; assay type: functional; details: 0.75 h; summary of the method: as §2
Mus musculus [15] = species: Mus musculus; test: The compound was tested for Anticonvulsant activity against audiogenic seizures in DBA/2 mice after pretreatment with Aniracetam in clonic phase; assay type: functional; summary of the method: as §3
Mus musculus [16] = species: Mus musculus; test: The compound was tested for Anticonvulsant activity against KA induced seizures in DBA/2 mice.; assay type: functional
Mus musculus [17] = test: The compound was tested for Anticonvulsant activity against audiogenic seizures in DBA/2 mice in clonic phase. 120 min after ip administration.; assay type: functional; details: 2 h; summary of the method: as §2

| Rm [2] | SMILES | ED50 (Mus musculus [1]) [µmol/kg] | TD50 (Mus musculus [3]) [µM/kg] | ED50 (Mus musculus [4]) [µmol/kg] | ED50 (Mus musculus [5]) [µmol/kg] | ED50 (Mus musculus [6]) [µmol/kg] | ED50 (Mus musculus [7]) [µmol/kg] | ED50 (Mus musculus [8]) [µmol/kg] | ED50 (Mus musculus [9]) [µmol/kg] | ED50 (Mus musculus [10]) [µmol/kg] | ED50 (Mus musculus [11]) [µmol/kg] | ED50 (Mus musculus [12]) [µmol/kg] | ED50 (Mus musculus [13]) [µmol/kg] | ED50 (Mus musculus [14]) [µmol/kg] | ED50 (Mus musculus [15]) [µmol/kg] | ED50 (Mus musculus [16]) [µmol/kg] | ED50 (Mus musculus [17]) [µmol/kg] |
| --- | --- | --- | --- | --- | --- | --- | --- | --- | --- | --- | --- | --- | --- | --- | --- | --- | --- |
| -0.25 | CCCNC(=O)N1N=C(c2ccc(N)cc2)c2cc3c(cc2CC1=O)OCO3 | 76.5 | 182 | 49.2 | > 100 | 69.4 |  |  |  |  |  |  |  |  |  |  |  |
| -0.269 | Nc1ccc(C2=NN=C(S)Cc3cc4c(cc32)OCO4)cc1 | 9.79 | 39.8 | 5.09 | 25.2 | 11.8 | 11.8 | 5.9 | 16.3 | 11.5 | 45 | 15.6 | 19.6 | 13.4 | 31.4 | 15.6 | > 50 |
| -0.323 | CCNC(=O)N1N=C(c2cccc(N)c2)c2cc3c(cc2CC1=O)OCO3 | 60.2 | 126 | 32.1 | 90.7 | 44.9 |  |  |  |  |  |  |  |  |  |  |  |
| -0.552 | Nc1ccc(C2=NNC(=O)Cc3cc4c(cc32)OCO4)cc1 | 32.1 | 99.1 | 10.9 | 71.8 | 15.4 | 15.4 | 7.55 | 39.6 | 28.5 | > 50 | 37.9 | 21.3 | 18.7 | 62.6 | 19.6 | > 50 |
| -0.441 | CNC(=O)N1N=C(c2cccc(N)c2)c2cc3c(cc2CC1=O)OCO3 | 21.4 | 48.9 | 11.2 | 19.6 | 13.6 | 13.6 |  |  |  |  |  |  |  |  |  |  |
| -0.213 | Nc1cccc(C2=NN=C(S)Cc3cc4c(cc32)OCO4)c1 | 30.9 | 53.7 | 8.88 | 40.2 | 16.7 | 16.7 | 32.6 | 85.9 | 26.2 | 45.2 | 32.8 | 22.4 | 15.2 | 65.2 | 18.6 | > 50 |
| -0.368 | CCNC(=O)N1N=C(c2ccc(N)cc2)c2cc3c(cc2CC1=O)OCO3 | 52.5 | 134 | 23.8 | 68.2 | 35 |  |  |  |  |  |  |  |  |  |  |  |

More lines, now with the values behind:

| SMILES | Rm [2] | ED50 (Mus musculus [1]) [µmol/kg] | TD50 (Mus musculus [3]) [µM/kg] | ED50 (Mus musculus [4]) [µmol/kg] | ED50 (Mus musculus [5]) [µmol/kg] | ED50 (Mus musculus [6]) [µmol/kg] | ED50 (Mus musculus [7]) [µmol/kg] | ED50 (Mus musculus [8]) [µmol/kg] | ED50 (Mus musculus [9]) [µmol/kg] | ED50 (Mus musculus [10]) [µmol/kg] | ED50 (Mus musculus [11]) [µmol/kg] | ED50 (Mus musculus [12]) [µmol/kg] | ED50 (Mus musculus [13]) [µmol/kg] | ED50 (Mus musculus [14]) [µmol/kg] | ED50 (Mus musculus [15]) [µmol/kg] | ED50 (Mus musculus [16]) [µmol/kg] | ED50 (Mus musculus [17]) [µmol/kg] |
| --- | --- | --- | --- | --- | --- | --- | --- | --- | --- | --- | --- | --- | --- | --- | --- | --- | --- |
| SC1=NN=C(c2ccccc2)c2cc3c(cc2C1)OCO3 | -0.185 | 37.8 | 97.1 | 18.8 | 80.3 | 23.8 | 23.8 |  |  |  |  |  |  |  |  |  |  |
| CCCNC(=O)N1N=C(c2cccc(N)c2)c2cc3c(cc2CC1=O)OCO3 | -0.181 | > 100 | >100 | 63.8 | > 100 | 85.3 |  |  |  |  |  |  |  |  |  |  |  |
| CCCCNC(=O)N1N=C(c2ccc(N)cc2)c2cc3c(cc2CC1=O)OCO3 | -0.11 | 79.7 | 108 | 32.6 | > 100 | 38.7 |  |  |  |  |  |  |  |  |  |  |  |
| CCCCNC(=O)N1N=C(c2cccc(N)c2)c2cc3c(cc2CC1=O)OCO3 | -0.075 | 26.6 | 56.2 | 12.7 | 36.4 | 18.1 |  |  |  |  |  |  |  |  |  |  |  |
| CNC(=O)N1N=C(c2ccc(N)cc2)c2cc3c(cc2CC1=O)OCO3 | -0.459 | 18.6 | 48.6 | 8.7 | 16.3 | 12.4 | 12.4 | 14.3 | 31 | 10.3 | 19.4 | 18.6 | 13 | 12.1 | 33.9 | 8.61 | 40.8 |
| O=C1Cc2cc3c(cc2C(c2ccccc2)=NN1)OCO3 | -0.215 | 42.6 | 159 | 40.6 | 78 | 43.3 | 43.3 |  |  |  |  |  |  |  |  |  |  |
| Nc1cccc(C2=NNC(=O)Cc3cc4c(cc32)OCO4)c1 | -0.484 | 19.3 | 101 | 12.7 | 40.5 | 18 | 18 | > 50 | 40.6 | 23.8 | 47.1 | 29.2 | 26.3 | 19.1 | 55 | 23.2 | > 50 |
| CC1=NN=C(c2ccc(N)cc2)c2cc3c(cc2C1)OCO3 [GYKI-52466] | -0.404 |  | 76.1 |  |  |  |  | 10.8 |  |  | > 50 |  |  | 37.2 |  | 27.8 | > 50 |
